This note sets out measurements from paper PMC5797669 (Cellular signalling, 2016).

The target in experiment [1] is hY4R point mutant S^7.93/96A, C-terminally fused to RLuc8 (human) (UniProt P50391). Description: FRET or BRET.
For experiment [2], the target named is hY4R point mutant S^7.100/103A, C-terminally fused to RLuc8 (human) (UniProt P50391). Description: FRET or BRET.
Experiment [3] addresses hY4R deletion mutant Δ7.78, C-terminally fused to RLuc8 (human) (UniProt P50391). The experiment in a line: FRET or BRET. A general note: BRET reads energy transfer from a luciferase to a nearby fluorophore.
Experiment [4] addresses hY4R point mutant E^7.78/79/81A, C-terminally fused to RLuc8 (human) (UniProt P50391). Description: FRET or BRET.
The target in experiment [5] is hY4R deletion mutant Δ7.93, C-terminally fused to RLuc8 (human) (UniProt P50391). Description: FRET or BRET.
In experiment [6] the target is hY4R point mutant S^7.80/86A, C-terminally fused to RLuc8 (human) (UniProt P50391). Description: FRET or BRET.
Experiment [7] deals with hY4R deletion mutant Δ7.97, C-terminally fused to RLuc8 (human) (UniProt P50391). Description: FRET or BRET.
Experiment [8] concerns the target hY4R point mutant T^7.87/90A, C-terminally fused to RLuc8 (human) (UniProt P50391). Description: FRET or BRET.
The target of experiment [9] is hY4R S^7.100/103A (Homo sapiens, UniProt P50391, S369A/S372A). Description: TAMRA-hPP ligand uptake by fluorescence microscopy. Conditions: HEK293, 100 nM, 60 min, acidic wash pH 3.0, Mean ± S.E.M., n ≥ 4. The format is cell-based. A digest of the protocol:
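HEK293 cells on slides at 70–80% confluence, transfected (Lipofectamine 2000) with 1 µg receptor plasmid. Next day, starved 30 min at 37 °C in Opti-MEM, optionally with Hoechst33342. […] Intracellular fluorescence quantified per cell, ≥10 cells per experiment.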

Experiment [10] relates to hY4R point mutants. The experiment in a line: [^125I]-hPP cell surface binding assay. Also noted: species or system human. To be noted: all point mutants; HEK293; compared to WT (set to 100%). A digest of the protocol: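 EYFP-fused receptor constructs transiently expressed in HEK293: 7 µg receptor DNA per 6-well by Lipofectamine 2000. Cells re-seeded next day into poly-D-lysine-coated 48-well plates and grown to confluence. Specific [125I]-hPP binding of each mutant expressed relative to wild-type receptor specific binding.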

Experiment [11] concerns the target N-terminally HA-tagged hY4R wild type fused to enhanced yellow fluorescent protein (human, UniProt P50391 1-375). Description: radioligand binding.

Where no end group is shown, it is not given here.

Bovine arrestin-3 N-terminally fused to Venus, sequence (P32120 whole entry, the tested form may be a part): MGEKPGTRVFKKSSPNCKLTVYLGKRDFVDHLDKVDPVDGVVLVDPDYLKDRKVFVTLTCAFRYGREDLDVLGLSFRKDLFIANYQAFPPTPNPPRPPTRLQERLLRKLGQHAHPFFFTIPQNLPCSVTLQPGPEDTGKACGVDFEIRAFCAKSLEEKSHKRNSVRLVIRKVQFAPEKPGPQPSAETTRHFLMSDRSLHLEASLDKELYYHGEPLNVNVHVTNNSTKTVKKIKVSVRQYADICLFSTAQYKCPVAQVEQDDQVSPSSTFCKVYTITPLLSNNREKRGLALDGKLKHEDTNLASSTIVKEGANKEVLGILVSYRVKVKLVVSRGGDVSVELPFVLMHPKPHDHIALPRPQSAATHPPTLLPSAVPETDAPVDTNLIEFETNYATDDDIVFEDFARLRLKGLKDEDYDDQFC
N-terminally HA-tagged hY4R wild type fused to enhanced yellow fluorescent protein, sequence (P50391 whole entry, the tested form may be a part): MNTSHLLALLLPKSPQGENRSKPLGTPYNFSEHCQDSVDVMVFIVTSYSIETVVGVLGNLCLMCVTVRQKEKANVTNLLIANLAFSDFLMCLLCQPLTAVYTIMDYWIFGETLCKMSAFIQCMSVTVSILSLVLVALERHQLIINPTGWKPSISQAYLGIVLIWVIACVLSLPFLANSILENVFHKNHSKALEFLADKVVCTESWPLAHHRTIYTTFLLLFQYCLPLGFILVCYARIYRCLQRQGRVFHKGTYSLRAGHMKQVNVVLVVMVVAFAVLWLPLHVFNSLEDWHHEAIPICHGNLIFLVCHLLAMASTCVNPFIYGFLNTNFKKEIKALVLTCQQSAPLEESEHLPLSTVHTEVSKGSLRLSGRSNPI
hY4R deletion mutant Δ7.97, C-terminally fused to RLuc8 (human), sequence (P50391 whole entry, stated change not applied, the tested form may be a part): as the sequence (P50391 whole entry, the tested form may be a part) above
hY4R point mutant S^7.100/103A, C-terminally fused to RLuc8 (human), sequence (P50391 whole entry, stated change not applied, the tested form may be a part): as the sequence (P50391 whole entry, the tested form may be a part) above
hY4R point mutant S^7.80/86A, C-terminally fused to RLuc8 (human), sequence (P50391 whole entry, stated change not applied, the tested form may be a part): as the sequence (P50391 whole entry, the tested form may be a part) above
hY4R deletion mutant Δ7.93, C-terminally fused to RLuc8 (human), sequence (P50391 whole entry, stated change not applied, the tested form may be a part): as the sequence (P50391 whole entry, the tested form may be a part) above
hY4R deletion mutant Δ7.78, C-terminally fused to RLuc8 (human), sequence (P50391 whole entry, stated change not applied, the tested form may be a part): as the sequence (P50391 whole entry, the tested form may be a part) above
hY4R point mutant T^7.87/90A, C-terminally fused to RLuc8 (human), sequence (P50391 whole entry, stated change not applied, the tested form may be a part): as the sequence (P50391 whole entry, the tested form may be a part) above
hY4R point mutant S^7.93/96A, C-terminally fused to RLuc8 (human), sequence (P50391 whole entry, change not shown, the tested form may be a part): as the sequence (P50391 whole entry, the tested form may be a part) above
hY4R point mutant E^7.78/79/81A, C-terminally fused to RLuc8 (human), sequence (P50391 whole entry, stated change not applied, the tested form may be a part): as the sequence (P50391 whole entry, the tested form may be a part) above
hY4R S^7.100/103A, sequence (P50391 whole entry S369A/S372A): as the sequence (P50391 whole entry, the tested form may be a part) above, with S369A, S372A counted along it

With “Bovine arrestin-3 N-terminally fused to Venus (from UniProt P32120 1-420) (natural protein)”, the arr-3 recruitment, maximum net BRET (% of WT) in experiment [1] came out at 49%; in experiment [2] it was 95%; in [3], 1%; in [4], 25%; in experiment [5], 174%; in [6] it was 33%. In addition, the figures for the arr-3 recruitment, maximum net BRET (% of WT) in [7] and in [8] were 186% and 51%, respectively.
In the case of “TAMRA-hPP: hPP-derivative that was N-terminally modified with a TAMRA fluorophore”, the “TAMRA-hPP uptake (intracellular fluorescence)” value in experiment [9] is listed as 78 ± 11%.
Regarding “[^125I]-hPP: radioligand used in binding experiments”, in [10], the “cell surface expression ([^125I]-hPP binding)” value is reported as > 78%.
For APLEPVYPGDNATPEQMAQYAADLRRYINMLTRPRY-NH2 (peptide, UniProt P01298 30-65, looked up, also: 125I label (position not given here)) [[^125I]-labelled human pancreatic polypeptide], the “specific binding (% of WT)” value in experiment [11] came to 100%.
